Data from ChEMBL document CHEMBL3352073, “Synthesis of cyclic 1,9-acetal derivatives of forskolin and their bioactivity evaluation” (Eur J Med Chem, 2014).
Values after ≈ are worked out from the molar mass of the structure shown.

Experiments:
[1] = Inhibition of rat intestinal alpha-glucosidase using p-nitrophenyl-alpha-D-glucopyranoside substrate by spectrophotometry
Method in brief: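 Crude enzyme was the centrifuged supernatant of sonicated rat intestinal acetone powder in normal saline (100:1 w/v). Samples from 5 mg/mL DMSO stocks were preincubated with enzyme for 5 min in 100 mM phosphate buffer pH 6.8. Then 5 mM p-nitrophenyl-α-D-glucopyranoside solution was added, and p-nitrophenol was read at 405 nm after 5 min. Substrate-free blanks and a DMSO control were included, in triplicate. IC50 was obtained by regression on mean inhibition.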

[2] = Anticancer activity against human MDA-MB cells after 24 hrs by MTT assay; format: functional, cell-based
[3] = Anticancer activity against human SH-SY5Y cells after 24 hrs by MTT assay; format: functional, cell-based
[4] = tested on: MCF7; assay: Anticancer activity against human MCF7 cells after 24 hrs by MTT assay; format: functional, cell-based; conditions: MCF7, 24 h
Method in brief: (§1)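 Cells were seeded at 1 × 10^6 to 1 × 10^5 cells/well in FBS-rich medium with antibiotics, and compounds were added after 24 h. MTT (5 mg/ml stock in PBS pH 7.4) was then added, with 4 h in the dark in an incubator. Dye was removed (except for suspension K562), formazan was dissolved in DMSO with 10 min shaking, and A570 was read. Percent cytotoxicity was calculated relative to untreated control absorbance.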

[5] = tested on: K562; assay: Anticancer activity against human K562 cells after 24 hrs by MTT assay; format: functional, cell-based; conditions: K562, 24 h; method in brief: as §1
[6] = tested on: HeLa; assay: Anticancer activity against human HeLa cells after 24 hrs by MTT assay; format: functional, cell-based; method in brief: as §1
[7] = tested on: NRK; assay: Cytotoxicty against rat NRK cells after 24 hrs by MTT assay; format: cell-based; method in brief: as §1
[8] = tested on: A498; assay: Anticancer activity against human A498 cells after 24 hrs by MTT assay; format: functional, cell-based; conditions: A498, 24 h; method in brief: as §1
[9] = tested on: HEK293; assay: Cytotoxic activity against HEK293 cells after 24 hrs by MTT assay; format: cell-based; conditions: Homo sapiens, HEK293, 24 h; method in brief: as §1
[10] = tested on: WRL68; assay: Anticancer activity against human WRL68 cells after 24 hrs by MTT assay; format: functional, cell-based; conditions: WRL68, 24 h; method in brief: as §1
[11] = Induction of hemolysis in human erythrocytes assessed as mean erythrocyte fragility by measuring level of hemolysis at 50% PBS at 100 ug/mL by spectrophotomtery based erythrocyte osmotic fragility assay; format: cell-based
Method in brief: (§2)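 Heparinised human blood was incubated with compound at 37 °C for 60 min, then transferred to hypotonic PBS (0.1–0.85 %). After 30 min equilibration and centrifugation, supernatant A540 was read. Percent lysis is relative to a 100% haemolysis standard, and fragility curves give MEF50 as the haemolysis level at 50% PBS. DMSO 0.5% served as vehicle control.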

[12] = Induction of hemolysis in human erythrocytes assessed as mean erythrocyte fragility by measuring level of hemolysis at 50% PBS at 50 ug/mL by spectrophotomtery based erythrocyte osmotic fragility assay; format: cell-based; method in brief: as §2

Row | SMILES | IC50 [1] | IC50 [2] | IC50 [3] | IC50 [4] | IC50 [5] | IC50 [6] | IC50 [7] | IC50 [8] | IC50 [9] | IC50 [10] | Activity [11] | Activity [12]
1 | C=C[C@@]1(C)CC(=O)[C@@]23O[C@@H](c4ccccc4)O[C@H]4CCC(C)(C)[C@H]([C@H](O)[C@H](OC(C)=O)[C@@]2(C)O1)[C@]43C | 2.81 µg/mL (≈ 5.64 µM) | > 100 µg/mL | > 100 µg/mL | > 100 µg/mL | > 100 µg/mL | > 100 µg/mL | > 100 µg/mL | > 100 µg/mL | > 100 µg/mL | > 100 µg/mL |  | 
2 | C=C[C@@]1(C)CC(=O)[C@@]23O[C@@H](C)O[C@H]4CCC(C)(C)[C@H]([C@H](O)[C@H](OC(C)=O)[C@@]2(C)O1)[C@]43C | 5.87 µg/mL (≈ 13.4 µM) | > 100 µg/mL | > 100 µg/mL | > 100 µg/mL | > 100 µg/mL | > 100 µg/mL | > 100 µg/mL | > 100 µg/mL | > 100 µg/mL | > 100 µg/mL |  | 
3 | C=C[C@@]1(C)CC(=O)[C@@]23O[C@@H](c4ccc(Br)cc4)O[C@H]4CCC(C)(C)[C@H]([C@H](O)[C@H](OC(C)=O)[C@@]2(C)O1)[C@]43C | > 100 µg/mL | > 100 µg/mL | > 100 µg/mL | > 100 µg/mL | > 100 µg/mL | 46.2 µg/mL (≈ 79.9 µM) | > 100 µg/mL | > 100 µg/mL | > 100 µg/mL | > 100 µg/mL |  | 
4 | C=C[C@@]1(C)CC(=O)[C@@]23O[C@@H](c4ccc([N+](=O)[O-])cc4)O[C@H]4CCC(C)(C)[C@H]([C@H](O)[C@H](OC(C)=O)[C@@]2(C)O1)[C@]43C | 0.76 µg/mL (≈ 1.4 µM) | > 100 µg/mL | > 100 µg/mL | > 100 µg/mL | > 100 µg/mL | > 100 µg/mL | > 100 µg/mL | > 100 µg/mL | > 100 µg/mL | > 100 µg/mL |  | 
5 | C=C[C@@]1(C)CC(=O)[C@@]23O[C@@H](c4cccs4)O[C@H]4CCC(C)(C)[C@H]([C@H](O)[C@H](OC(C)=O)[C@@]2(C)O1)[C@]43C | > 100 µg/mL | > 100 µg/mL | > 100 µg/mL | > 100 µg/mL | > 100 µg/mL | 42 µg/mL (≈ 83.2 µM) | > 100 µg/mL | > 100 µg/mL | 40.1 µg/mL (≈ 79.6 µM) | > 100 µg/mL |  | 
6 | C=C[C@@]1(C)CC(=O)[C@@]23O[C@@H](c4ccco4)O[C@H]4CCC(C)(C)[C@H]([C@H](O)[C@H](OC(C)=O)[C@@]2(C)O1)[C@]43C | 4.96 µg/mL (≈ 10.2 µM) | > 100 µg/mL | > 100 µg/mL | > 100 µg/mL | > 100 µg/mL | > 100 µg/mL | > 100 µg/mL | > 100 µg/mL | > 100 µg/mL | > 100 µg/mL |  | 
7 | C=C[C@@]1(C)CC(=O)[C@@]23O[C@@H](/C=C/c4ccccc4)O[C@H]4CCC(C)(C)[C@H]([C@H](O)[C@H](OC(C)=O)[C@@]2(C)O1)[C@]43C | 0.74 µg/mL (≈ 1.41 µM) | > 100 µg/mL | > 100 µg/mL | > 100 µg/mL | > 100 µg/mL | > 100 µg/mL | > 100 µg/mL | > 100 µg/mL | 38.5 µg/mL (≈ 73.5 µM) | > 100 µg/mL |  | 
8 | C=C[C@@]1(C)CC(=O)[C@@]23O[C@@H](c4ccccc4)O[C@H]4CCC(C)(C)[C@H]([C@H](O)[C@H](O)[C@@]2(C)O1)[C@]43C | > 100 µg/mL | 20.8 µg/mL (≈ 45.4 µM) | 21.6 µg/mL (≈ 47.2 µM) | > 100 µg/mL | 1.26 µg/mL (≈ 2.77 µM) | 3.89 µg/mL (≈ 8.52 µM) | 23.7 µg/mL (≈ 51.9 µM) | 20.4 µg/mL (≈ 44.8 µM) | 1.17 µg/mL (≈ 2.56 µM) | 9.79 µg/mL (≈ 21.4 µM) | 0.69 | 0.67
9 | C=C[C@@]1(C)CC(=O)[C@@]23O[C@@H](C)O[C@H]4CCC(C)(C)[C@H]([C@H](O)[C@H](O)[C@@]2(C)O1)[C@]43C | 4.23 µg/mL (≈ 10.7 µM) | 24.5 µg/mL (≈ 62.1 µM) | 34.7 µg/mL (≈ 87.9 µM) | 45.7 µg/mL (≈ 116 µM) | 25.4 µg/mL (≈ 64.3 µM) | 0.95 µg/mL (≈ 2.41 µM) | 48 µg/mL (≈ 122 µM) | 40.6 µg/mL (≈ 103 µM) | 24.8 µg/mL (≈ 63 µM) | 29.7 µg/mL (≈ 75.4 µM) | 0.69 | 0.85
10 | C=C[C@@]1(C)CC(=O)[C@@]23O[C@@H](c4ccccc4)O[C@H]4CCC(C)(C)[C@H]([C@H](OC(C)=O)[C@H](O)[C@@]2(C)O1)[C@]43C | 4.14 µg/mL (≈ 8.3 µM) | 1.28 µg/mL (≈ 2.57 µM) | 16.6 µg/mL (≈ 33.3 µM) | 1.15 µg/mL (≈ 2.31 µM) | 1.26 µg/mL (≈ 2.53 µM) | 9.22 µg/mL (≈ 18.5 µM) | 20.1 µg/mL (≈ 40.4 µM) | 16.7 µg/mL (≈ 33.5 µM) | 14.3 µg/mL (≈ 28.7 µM) | 16.6 µg/mL (≈ 33.3 µM) | 0.57 | 0.53
11 | C=C[C@@]1(C)CC(=O)[C@@]23O[C@@H](C)O[C@H]4CCC(C)(C)[C@H]([C@H](OC(C)=O)[C@H](O)[C@@]2(C)O1)[C@]43C | 6.4 µg/mL (≈ 14.7 µM) | > 100 µg/mL | > 100 µg/mL | 39.2 µg/mL (≈ 89.9 µM) | > 100 µg/mL | 17.4 µg/mL (≈ 39.9 µM) | > 100 µg/mL | 41.6 µg/mL (≈ 95.3 µM) | > 100 µg/mL | > 100 µg/mL |  | 
12 | C[C@H]1O[C@H](O[C@H]2[C@H](O)[C@@H](O)[C@@H](O[C@H]3[C@H](O)[C@@H](O)C(O)O[C@@H]3CO)O[C@@H]2CO)[C@H](O)[C@@H](O)[C@@H]1N[C@H]1C=C(CO)[C@@H](O)[C@H](O)[C@H]1O (stereo partly specified) [ACARBOSE] | 0.45 µg/mL (≈ 0.697 µM) |  |  |  |  |  |  |  |  |  |  | 
13 | COc1cc(/C=C/C(=O)CC(=O)/C=C/c2ccc(O)c(OC)c2)ccc1O [CURCUMIN] |  |  |  |  |  |  |  |  |  |  | 0.53 | 
14 | CC(=O)O[C@H]1C(=O)[C@@]2(C)[C@H]([C@H](OC(=O)c3ccccc3)[C@]3(O)C[C@H](OC(=O)[C@H](O)[C@@H](NC(=O)c4ccccc4)c4ccccc4)C(C)=C1C3(C)C)[C@]1(OC(C)=O)CO[C@@H]1C[C@@H]2O [PACLITAXEL] |  | 0.026 µg/mL (≈ 0.0304 µM) | 7.3 µg/mL (≈ 8.55 µM) |  | 0.018 µg/mL (≈ 0.0211 µM) |  |  | 7.53 µg/mL (≈ 8.82 µM) | 0.008 µg/mL (≈ 0.00937 µM) | 0.004 µg/mL (≈ 0.00468 µM) |  | 
15 | COc1cc([C@@H]2c3cc4c(cc3[C@H](O)[C@H]3COC(=O)[C@H]23)OCO4)cc(OC)c1OC [PODOFILOX] |  | 0.017 µg/mL (≈ 0.041 µM) | 1.05 µg/mL (≈ 2.53 µM) |  | 0.013 µg/mL (≈ 0.0314 µM) | 3.14 µg/mL (≈ 7.58 µM) |  | 0.034 µg/mL (≈ 0.082 µM) | 0.12 µg/mL (≈ 0.29 µM) |  | 0.69 | 
